From ChEMBL document CHEMBL1149329, “Synthesis and biological activity of sulfonamide derivatives of epipodophyllotoxin” (J Med Chem, 2004) come the findings set out here.

The test system of one assay is A-431. In words: […] antiproliferative activity against A431 cell line. Format: functional. Conditions: Homo sapiens.
The subject of assay [1] is A549. In words: Antitumor activity against A549 non small cell carcinoma at dose range of 70-100 mg/kg on day 14, 21, 28; activity expressed as maximum tolerated dose. Format: functional, Homo sapiens. The method in brief:
(§1)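 A549 human lung tumour cells were implanted orthotopically, 10⁶ cells through the chest wall into the left pleural space of anaesthetised BALB/C nude mice. Once tumours were established, drug was given iv on days 14, 21 and 28 after tumour cell injection. The endpoint was life span, expressed as T/C (%) = median survival time of treated/control × 100. MTD was the dose causing no toxic death and/or no weight loss >20%.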

Assay [2] relates to A549. In words: […] antiproliferative activity against A549 cell line. Format: functional. The settings on record: Homo sapiens.
Another assay concerns DU-145. In words: […] antiproliferative activity against DU-145 cell line. It is filed as functional. Conditions: Homo sapiens.
The target of assay [3] is DNA topoisomerase II (Homo sapiens) (UniProt P11388+Q02880). In words: Inhibition of human DNA Topoisomerase II mediated DNA cleavage through the stabilization of transient DAN/topoisomerase II cleavage complex. It is filed as protein assay. The method in brief: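 Supercoiled pBS DNA (0.1 μg) preincubated 15 min at 30 °C with drug at 50 μM in 50 mM Tris-HCl pH 7.5, 1 mM ATP, 120 mM KCl, 10 mM MgCl2, 0.5 mM DTT, 0.1 mM EDTA, BSA. Two units human topo II added, 30 min at 30 °C. SDS/proteinase K digestion 30 min at 55 °C. 1% agarose gel with ethidium bromide; linear DNA percentage read, mean of three independent experiments.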

The subject of the next assay is HT-29. In words: […] antiproliferative activity against HT-29 cell line. Conditions: Homo sapiens. It is filed as functional.
The test system of the next assay is L1210. In words: Percent of L1210 cells in the G2+M phase of the cell cycle at a compound concentration of 2.5 uM. It is filed as functional, Mus musculus. The gist of the method: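 L1210 cells (2.5 × 10⁵ cells/mL) were incubated for 21 h with compound at the stated concentration. Flow cytometry was run on 10⁴ cells per sample, and the percentage of cells in G2+M was recorded.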

Another assay relates to IGROV-1. In words: […] antiproliferative activity against IGROV1 cell line. Format: functional. Conditions: Homo sapiens.
The next assay deals with K562. In words: […] antiproliferative activity against K-562 cell line. Conditions: Homo sapiens. It is filed as functional.
In a further assay the test system is MDA-MB-231. In words: […] antiproliferative activity against MDA-MB-231 cell line. Conditions: Homo sapiens. Format: functional.
Another assay is filed under the species Mus musculus. In words: Compound was evaluated for long-term survivors scored at day 60; 6/42. It is filed as functional.
The test system of another assay is NCI-H69. In words: […] antiproliferative activity against NCI-H69 cell line. It is filed as functional. Conditions: Homo sapiens.
Assay [4] relates to P388. In words: […] antiproliferative activity against P388 cell line. Format: functional. The settings on record: Mus musculus.
Assay [5] relates to P388. In words: Antitumor activity against P388 leukemia at dose range of 6.25-100 mg/kg on day 1, activity expressed as maximum tolerated dose. It is filed as functional, Mus musculus.
In assay [6] the test system is P388. In words: Median survival time of treated animals/median survival time of control animals. It is filed as functional, Mus musculus.
A short description of assay [7]: Median survival time of treated animals/median survival time of control animals; ranges from 122-131. It is filed as functional. The gist of the method: as §1
A further assay relates to SK-N-MC. In words: […] antiproliferative activity against SK-N-MC cell line. Format: functional. The settings on record: Homo sapiens.
The next assay deals with KB 3-1. In words: In vitro antiproliferative activity against KB-3-1 cell line. The settings on record: Homo sapiens.

On to `COc1cc([C@@H]2c3cc4c(cc3[C@@H](O[C@@H]3O[C@@H]5CO[C@@H](C)O[C@H]5[C@H](O)[C@H]3O)[C@H]3COC(=O)[C@H]23)OCO4)cc(OC)c1O` [ETOPOSIDE], for which the IC50 – broadly, the midpoint of a concentration-inhibition curve – was 591 nM in the assay on A-431; 664 nM in the assay on A549 [2]; 2370 nM in the assay on DU-145; 2370 nM with HT-29; 984 nM in the assay on IGROV-1; 522 nM with K562. Also, the 50% inhibitory concentration (IC50) with MDA-MB-231 turned out to be 600 nM; in the assay on NCI-H69, 1190 nM; with P388 [4], 29.8 nM; in the assay with SK-N-MC, 275 nM; in the assay with KB 3-1 it was 566 nM. Besides, the MTD in the assay with A549 [1] was 70; in the assay on P388 [5], 100. The compound also displayed an Activity in assay [3] of 50. In the assay on L1210, this compound had an Effect of 80%. Besides, the LTS in the assay filed under Mus musculus worked out at 6. Moreover, the results for the T/C (in the assay with P388 [6]; in assay [7]) were 233% and 131%, respectively.
